Sampled rows, rich in hits. Any-hit rate of the full collection: about 3.8%.
Kir21 block – blocks the mouse Kir2.1 inward-rectifier potassium channel | P35561 | HEK293-Kir2.1, FluxOR thallium flux fluorescence; active compounds read low | B-score at 10 µM | 310,000 compounds, 0.85% hits;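 active means fluorescence ratio B-score at or below minus 3 SD of library scores, with starting-brightness B-score within 2 SD, cut at about -4.2 in these data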;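 further: channel flux triggered by added potassium and thallium sulfate stimulus; B-score of peak minus minimum fluorescence over baseline after thallium stimulus; more negative B-score means stronger Kir2.1 block with less thallium influx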
KCNQ1 pot – human KCNQ1 channel potentiation or activation; CHO-K1 KCNQ1, thallium flux FluxOR fluorescence; active compounds read high; B-score at 10 µM; 310,000 compounds, 0.35% hits;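 active means fluorescence ratio B-score, a plate-corrected score, at least three library SD, with initial intensity B-score within 5 SD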
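Assay system: CHO-K1 cells stably expressing KCNQ1. Medium: assay buffer for compound exposure, DMSO matched across wells. Timing: 37 °C overnight plating, 90-min dark dye load, 20-min compound pretreatment. Signal: kinetic FluxOR fluorescence, 10 s baseline plus 110 s post-stimulus.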
KCNK9 inh – blocks the human KCNK9 two-pore domain potassium channel; Q9NPC2; HEK293 KCNK9, FluxOR thallium flux fluorescence; active compounds read low; B-score at 10 µM; 310,000 compounds, 1.2% hits; AID 488922;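 active means ratio B-score over 3 SD below the library mean, with starting fluorescence within 5 SD of its mean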;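 further: negative B-score means less thallium flux so channel inhibition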
KCNQ1 inh – inhibitors of human KCNQ1 potassium channel; P51787; 310,000 compounds, 1.3% hits; AID 2642; B-score at 10 µM; CHO-K1 KCNQ1, FluxOR thallium flux fluorescence; active compounds read high;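 active means compounds whose thallium flux B-score, printed positive for inhibition, exceeds three library SD while starting fluorescence stays within three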;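 further: channel opened by potassium depolarization with thallium stimulus after 20 min compound exposure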
KCNK3 inh – human KCNK3 channel inhibition, primary screen. O14649. CHO-KCNK3 thallium flux, FluxOR fluorescence; active compounds read low. B-score at 10 µM. 340,000 compounds, 0.84% hits. AID 602410;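 active means B-score under library mean minus 4 SD, starting fluorescence ratio at most library mean plus 5 SD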;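 further: more negative B-score means stronger inhibition of thallium flux through KCNK3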
Target sequence (O14649 whole entry, looked up): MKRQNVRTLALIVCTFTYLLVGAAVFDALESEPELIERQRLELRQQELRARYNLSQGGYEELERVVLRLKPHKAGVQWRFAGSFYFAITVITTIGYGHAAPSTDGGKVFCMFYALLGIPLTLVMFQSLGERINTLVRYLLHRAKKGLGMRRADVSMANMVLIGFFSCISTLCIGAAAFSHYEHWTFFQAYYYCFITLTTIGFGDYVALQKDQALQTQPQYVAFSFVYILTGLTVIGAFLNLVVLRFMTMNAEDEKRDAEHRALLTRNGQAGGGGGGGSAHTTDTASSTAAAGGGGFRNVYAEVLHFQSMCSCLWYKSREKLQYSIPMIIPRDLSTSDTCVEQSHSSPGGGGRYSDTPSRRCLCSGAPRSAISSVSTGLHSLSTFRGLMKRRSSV
hERG protect – compounds protecting human hERG from proarrhythmic drug block | 310,000 compounds, 0.51% hits | AID 1511 | Q12809 | activation (rescue from dofetilide block), less the hit threshold, % at 10 µM | CHO-hERG, FluxOR thallium flux, dofetilide IC70 present;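 active means activation above the mean of controls blocked by dofetilide plus 5 SD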;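 further: thallium influx through hERG after potassium depolarization seen as dye fluorescence rise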
Large screens that a line does not name were inactive.

CCCc1cc(C(=O)N/N=C/c2cccn2C)cs1	none
Cc1ccc(S(=O)(=O)Nc2ccc(O)c3ccccc23)c(C)c1	hERG protect 9.0
CCOc1ccccc1N(CC(=O)Nc1ccccc1C(=O)N1CCCC1)S(C)(=O)=O	none
CCCC(c1nnnn1CCOC)N1CCN(c2nc3ccccc3s2)CC1 (stereo not drawn)	none
CCN(CC)c1ccc2nc3ccc(N)cc3[n+](-c3ccccc3)c2c1	KCNK3 inh -9.2 (no result: Kir21 block, KCNQ1 pot, KCNK9 inh, KCNQ1 inh, hERG protect)
CCOc1cc(C2NN=C(c3ccccc3)S2)ccc1OCc1ccccc1Cl (stereo not drawn)	none
CN(c1ccc(OCC(=O)NCCc2ccccc2)cc1)S(=O)(=O)c1ccc(Cl)cc1	none
CCOc1ccc(CN(CC)C(=O)c2ccc3c(c2)[nH]c(=O)c(=O)n3CC)cc1OC	none
COc1ccc(-c2nn(-c3ccccc3)cc2CNCCN2CCOC2=O)c(F)c1	none
COc1ccc(-c2nn(-c3ccccc3)cc2C(=O)OCC(=O)c2ccc(C)c([N+](=O)[O-])c2)cc1	KCNQ1 inh 8
Cc1ccccc1N(C(=O)CNC(=O)c1ccco1)C(C(=O)NC1CCCC1)c1ccncc1 (stereo not drawn)	none
COc1ccc(C(=O)OC(C)C(=O)NC(C)CCc2ccccc2)cc1OC (stereo not drawn)	none
Cc1cc(C)cc(NC(=S)NC2CC3CCC(C2)N3Cc2ccco2)c1 (stereo not drawn)	none
O=C(CN1c2cccc3cccc(c23)S1(=O)=O)Nc1ccccc1F	none
CCN(C(=O)CSc1nc2cc(Cl)ccc2c(=O)n1CC(C)C)C1CCS(=O)(=O)C1 (stereo not drawn)	KCNK3 inh -10.6
O=C(O)CCCCCNC(=O)c1ccccc1Br	hERG protect 5.4
CCN(Cc1ccccc1)S(=O)(=O)c1ccccc1Br	none (no result: Kir21 block, KCNQ1 pot, KCNK9 inh, KCNQ1 inh, hERG protect)
COc1ccc(S(=O)(=O)N2CCOCC2)cc1NC(=O)C1CCN(S(=O)(=O)c2ccc(Cl)cc2)CC1	none (no result: Kir21 block, KCNQ1 pot, KCNK9 inh, KCNQ1 inh, hERG protect)
Cc1ccccc1N=C1Nc2ccccc2N[C@]12C[C@H]1CCC(=O)N3CC[C@@H](C2)[C@@H]13	none (no result: Kir21 block, KCNQ1 pot, KCNK9 inh, KCNQ1 inh, hERG protect)
COc1cccc(CNCC(O)COc2ccc(C(=O)c3ccccc3)cc2)c1 (stereo not drawn)	Kir21 block -5.4
CN(C)c1cc2c(cc1NC(=O)c1ccccc1Cl)n(C)c(=O)n2C	none
Cc1ccsc1C1C(C#N)=C(N)N(N(C)C)C2=C1C(=O)CCC2 (stereo not drawn)	hERG protect 7.9
Cc1ccccc1NC(=S)NNC(=O)c1csc2c1CCC(C)C2 (stereo not drawn)	KCNQ1 pot 10
CCOc1ccc(S(=O)(=O)N2CCN(Cc3ccco3)CC2)cc1	none
O=C(CCc1cccc(Cl)c1)N1CCCC(Nc2ccccc2)C1 (stereo not drawn)	Kir21 block -6.89
CC[C@@H](C)[C@H](CN[C@H](CNC)C(C)C)NC[C@@H](C)c1ccc(CC(C)C)cc1	Kir21 block -8.8, KCNQ1 inh 8
CC(=O)N1CCN(C2=NC(=O)/C(=C/c3ccc(OS(=O)(=O)c4ccccc4)cc3)S2)CC1	none
Cn1c(-c2ccc3c(c2)OCO3)cnc1NCc1ccccc1Cl	Kir21 block -4.26
COc1ccc(NC(=O)CC2C(=O)N(C)C(=S)N2CCc2ccc(F)cc2)cc1 (stereo not drawn)	none
CC(C)(C)OC(=O)N1CCN(C(=O)c2[nH]cnc2C(=O)Nc2ccc(Cl)cc2)CC1	none (no result: Kir21 block, KCNQ1 pot, KCNK9 inh, KCNQ1 inh, hERG protect)
CC(C)CCNC(=S)Nc1ccc([N+](=O)[O-])cc1	Kir21 block -11
COC(=O)[C@]1(CC(C)C)N[C@H](c2ccc(-c3ccc(Cl)c(Cl)c3)cc2)[C@@H]2C(=O)N(C)C(=O)[C@@H]21	none
Nn1c(=S)[nH]c2sc3c(c2c1=O)CCCC3	none
C=CCc1ccc(OCCCCN2CC(C)OC(C)C2)c(OC)c1 (stereo not drawn)	hERG protect 4.9
Cn1c(=S)[nH]c2scc(-c3cccs3)c2c1=O	KCNQ1 pot 66, hERG protect 57.9
CCOc1ccc(NC(=S)NC(=O)c2ccco2)cc1	KCNQ1 pot 12, hERG protect 6.1
O=C(NC(=S)Nc1ccccc1Br)c1ccco1	KCNQ1 pot 9
O=C(O)c1ccc(CN2C(=O)c3cccc4c([N+](=O)[O-])ccc(c34)C2=O)cc1	KCNQ1 inh 10
O=C(C1CCN(S(=O)(=O)c2cccc3nsnc23)CC1)N1CC=C(c2ccccc2)CC1	none
O=C(NCC(c1ccco1)N1CCc2ccccc2C1)c1ccc(Cl)c([N+](=O)[O-])c1 (stereo not drawn)	KCNQ1 inh 6
COC(=O)c1ccc(-c2sc3nc(N4CCOCC4)c4c(c3c2N)CCCC4)o1	KCNK9 inh -9.2, KCNQ1 inh 6 (no result: KCNK3 inh)
Cc1[nH]n(-c2ccccc2)c(=O)c1N=Nc1ccc(C(N)=O)cc1	hERG protect 10.4
CC(NC(=O)COC(=O)/C(=C/c1cccs1)c1cccs1)c1ccccc1 (stereo not drawn)	KCNK9 inh -6.8
C/C(=N\NC(=O)c1ccc(-c2ccccc2)cc1)C1C(=O)c2ccccc2C1=O	KCNQ1 inh 7
Cn1c(=S)[nH]c2sc3c(c2c1=O)CCC(C(C)(C)C)C3 (stereo not drawn)	KCNQ1 pot 80, hERG protect 56.7
CC(c1ccccc1)n1c(-c2ccc(Cl)cc2)n[nH]c1=S (stereo not drawn)	hERG protect 7.8
CC(NC(=O)c1ccccc1)C(=O)NNC(=O)c1ccccc1Cl (stereo not drawn)	none (no result: Kir21 block, KCNQ1 pot, KCNK9 inh, KCNQ1 inh, hERG protect)
O=C(COc1ccccc1-c1ccccc1)N/N=C/c1cccc2ccccc12	none
Cc1ccc(C(=O)O)cc1N1C(=O)c2cccc3c([N+](=O)[O-])ccc(c23)C1=O	none
O=C(COc1ccccc1[N+](=O)[O-])Nc1ccccc1N1CCCCC1	none
CCCN(CCC)S(=O)(=O)c1cc2c3c(c1)CCN3C(=O)CC2	none
O=C(Nc1nccs1)c1ccc(COc2ccc(F)cc2)o1	none
CN1OC[C@@H]2CN[C@H](c3cccc(-c4ccc(C#N)cc4)c3)C[C@@H]21	none (no result: Kir21 block, KCNQ1 pot, KCNK9 inh, KCNQ1 inh, hERG protect)
CCN(Cc1ccncc1)C(=O)c1cc(COc2ccc(F)cc2Cl)on1	none
O=S(=O)(NCC(c1ccco1)N1CCN(c2ccccc2F)CC1)c1ccc2c(c1)OCCO2 (stereo not drawn)	none
Fc1ccc(C(c2ccc(F)cc2)N2CCN(C/C=C/c3ccccc3)CC2)cc1	KCNQ1 inh 8
N#CC1=C(N)SC(N)=C(C#N)C1c1cccc(Oc2ccccc2)c1	KCNQ1 inh 8
C=C1[C@@H](C)C2[C@H](Cc3ccccc3)NC(=O)[C@]23OC(=O)CC[C@H](O)CCC[C@H](C)C/C=C/[C@H]3[C@@H]1O (stereo partly drawn)	KCNQ1 pot 60 (no result: KCNK3 inh)
COc1ccc(CNC(=O)COC(=O)CCn2c(C)csc2=O)cc1OC	none
COc1cc(NC(=O)c2cccs2)c(OC)cc1NC(=O)CCC(=O)Nc1ccc2ncccc2c1	none
CN(C(=O)Cn1cccc1C1=NC(c2ccccc2)CO1)c1ccccc1 (stereo not drawn)	Kir21 block -4.7
COc1ccc2o/c(=N\O)c(C(=O)Nc3ccc(C)cc3)cc2c1	KCNQ1 inh 6
COC(=O)c1ccc(CN(c2ccccn2)S(=O)(=O)c2ccccc2)cc1	none
c1ccc(C2OC3c4cccc5cccc(c45)C3N2c2ccccc2)cc1 (stereo not drawn)	KCNK9 inh -7.9
O=C(CCCC(=O)OCC(F)(F)C(F)F)Nc1ccccc1F	none
CC(C(=O)NCCCc1ccccc1)c1ccc([N+](=O)[O-])cc1 (stereo not drawn)	Kir21 block -4.4

Source: PubChem
